Experimental data as given in ChEMBL document CHEMBL1811806, “Synthesis and biological evaluation of 4β-acrylamidopodophyllotoxin congeners as DNA damaging agents” (2011).
Active and inactive are the calls of the source. The calls are words filed in the database; no cut-off is given here.

Legend:
A549 = assay: Cytotoxicity against human A549 cells after 48 hrs by sulforhodamine B assay; assay type: functional; conditions: A549, 48 h
Summary of the method: (§1)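 SRB growth assay, 48 h continuous exposure. Cells grown in DMEM with 10% FBS and 2 mM L-glutamine, plated at densities set by doubling time, preincubated 24 h at 37 °C, 5% CO2. Four concentrations (0.1, 1, 10, 100 µM) in triplicate wells. TCA fixation, 0.4% SRB staining, absorbance at 540 nm against 690 nm reference. GI50 from time-zero-corrected growth; repeated three times.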

COLO 205 = assay: Cytotoxicity against human COLO205 cells after 48 hrs by sulforhodamine B assay; assay type: functional; conditions: COLO 205, 48 h; summary of the method: as §1
[1] = Cytotoxicity against human Gurav cells after 48 hrs by sulforhodamine B assay; assay type: functional; summary of the method: as §1
[2] = Cytotoxicity against human DWD cells after 48 hrs by sulforhodamine B assay; assay type: functional; summary of the method: as §1
ZR-75-1 = assay: Cytotoxicity against human ZR-75-1 cells after 48 hrs by sulforhodamine B assay; assay type: functional; conditions: ZR-75-1, 48 h; summary of the method: as §1
MCF7 [3] = assay: Cytotoxicity against human MCF7 cells after 48 hrs by sulforhodamine B assay; assay type: functional; conditions: MCF7, 48 h; summary of the method: as §1
A2780 = assay: Cytotoxicity against human A2780 cells after 48 hrs by sulforhodamine B assay; assay type: functional; conditions: A2780, 48 h; summary of the method: as §1
HOP-62 = assay: Cytotoxicity against human HOP62 cells after 48 hrs by sulforhodamine B assay; assay type: functional; conditions: HOP-62, 48 h; summary of the method: as §1
MCF7 [4] = assay: Cytotoxicity against human MCF7 cells at 2 to 4 uM after 24 hrs by MTT assay; assay type: functional, cell-based
Summary of the method: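 MCF-7 cells in DMEM with 10% fetal calf serum and penicillin/streptomycin, seeded at 10,000 cells/well and incubated overnight. Treated at 2 and 4 µM for 24 h, then medium replaced with MTT and incubated 2 h at 37 °C. Formazan dissolved in extraction buffer and read at 570 nm.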

MCF7 [5] = assay: Cell cycle arrest in human MCF7 cells assessed as accumulation at GO phase at 2 uM after 24 hrs by propidium iodide staining based flow cytometry (reference value: 6.09%); assay type: functional
MCF7 [6] = assay: Cell cycle arrest in human MCF7 cells assessed as accumulation at G1 phase at 2 uM after 24 hrs by propidium iodide staining based flow cytometry (reference value: 60.5%); assay type: functional
MCF7 [7] = assay: Induction of apoptosis in human MCF7 cells assessed as double-strand DNA breaks at 2 uM after 24 hrs measured as phosphorylation at ser-139 on H2AX protein by immunostaining relative to control; assay type: functional
Summary of the method: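 MCF-7 cells on coverslips treated 24 h at 2 µM, fixed in 4% paraformaldehyde for 20 min at room temperature, blocked with 1% BSA for 60 min. Anti-γ-H2AX (Ser139) antibody at 1:100 for 2 h at room temperature, then FITC-conjugated anti-rabbit secondary for 1 h. Foci-positive cells scored as percentage against DMSO control.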

MCF7 [8] = assay: Cell cycle arrest in human MCF7 cells assessed as accumulation at S phase at 2 uM after 24 hrs by propidium iodide staining based flow cytometry (reference value: 6.99%); assay type: functional
MCF7 [9] = assay: Cell cycle arrest in human MCF7 cells assessed as accumulation at G2/M phase at 2 uM after 24 hrs by propidium iodide staining based flow cytometry (reference value: 26.42%); assay type: functional
MCF7 [10] = assay: Induction of apoptosis in human MCF7 cells assessed as single-strand DNA break at 2 uM after 24 hrs by comet assay relative to control; assay type: functional
Summary of the method: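 Alkaline comet assay in MCF-7 cells after 24 h at 2 µM. Electrophoresis 20 min at 40 V in 0.5% TBE pH 8, SYBR Green I stain, fluorescence microscopy; percentage of cells with tails scored.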

SMILES | GI50 (A549) | GI50 (COLO 205) | GI50 [1] | GI50 [2] | GI50 (ZR-75-1) | GI50 (MCF7 [3]) | GI50 (A2780) | GI50 (HOP-62) | Activity (MCF7 [4]) | Activity (MCF7 [5]) | Activity (MCF7 [6]) | Activity (MCF7 [7]) | Activity (MCF7 [8]) | Activity (MCF7 [9]) | Activity (MCF7 [10])
COc1cccc2c1C(=O)c1c(O)c3c(c(O)c1C2=O)C[C@@](O)(C(=O)CO)C[C@@H]3O[C@H]1C[C@H](N)[C@H](O)[C@H](C)O1 [DOXORUBICIN] | < 100 nM | < 100 nM | < 100 nM | < 100 nM | 110 nM | 130 nM | < 100 nM | 150 nM | – | – | – | – | – | – | –
COc1ccc(/C=C(/C(=O)N[C@@H]2c3cc4c(cc3[C@@H](c3cc(OC)c(OC)c(OC)c3)[C@H]3C(=O)OC[C@@H]32)OCO4)c2cc(OC)c(OC)c(OC)c2)cc1 | – | 170 nM | 2200 nM | 2300 nM | 2900 nM | 2900 nM | 2500 nM | – | – | – | – | – | – | – | –
COc1cc(/C=C(/C(=O)N[C@@H]2c3cc4c(cc3[C@@H](c3cc(OC)c(OC)c(OC)c3)[C@H]3C(=O)OC[C@@H]32)OCO4)c2cc(OC)c(OC)c(OC)c2)ccc1O | 2400 nM | – | – | – | 2900 nM | – | – | 2500 nM | – | – | – | – | – | – | –
COc1ccc(F)c(/C=C(/C(=O)N[C@@H]2c3cc4c(cc3[C@@H](c3cc(OC)c(OC)c(OC)c3)[C@H]3C(=O)OC[C@@H]32)OCO4)c2cc(OC)c(OC)c(OC)c2)c1 | – | – | 2500 nM | – | 2700 nM | – | – | – | – | – | – | – | – | – | –
COc1ccc(/C=C(/C(=O)N[C@@H]2c3cc4c(cc3[C@@H](c3cc(OC)c(OC)c(OC)c3)[C@H]3C(=O)OC[C@@H]32)OCO4)c2cc(OC)c(OC)c(OC)c2)cc1[N+](=O)[O-] | – | 2700 nM | 2600 nM | 2900 nM | 2200 nM | – | 2500 nM | 2300 nM | – | – | – | – | – | – | –
COc1cc([C@@H]2c3cc4c(cc3[C@H](O)[C@H]3COC(=O)[C@H]23)OCO4)cc(OC)c1OC [PODOFILOX] | – | – | – | – | – | – | – | – | inactive | 5.9% | 2.38% | inactive | 5.13% | 86.59% | –
COc1ccc(/C=C(/C(=O)N[C@@H]2c3cc4c(cc3[C@@H](c3cc(OC)c(OC)c(OC)c3)[C@H]3C(=O)OC[C@@H]32)OCO4)c2cc(OC)c(OC)c(OC)c2)c(F)c1 | 2100 nM | – | 180 nM | 190 nM | 2500 nM | 2400 nM | 2700 nM | 170 nM | – | – | – | – | – | – | –
COc1ccccc1/C(=C\c1ccc([N+](=O)[O-])cc1)C(=O)O | – | – | – | – | – | – | – | – | inactive | 3.07% | 66.28% | 30% | 10.53% | 20.12% | 20%
COc1cccc(/C=C(/C(=O)N[C@@H]2c3cc4c(cc3[C@@H](c3cc(OC)c(OC)c(OC)c3)[C@H]3C(=O)OC[C@@H]32)OCO4)c2cc(OC)c(OC)c(OC)c2)c1 | 2700 nM | – | 2100 nM | 2200 nM | 180 nM | < 100 nM | < 100 nM | 180 nM | Active | 4.83% | 52.49% | – | 6.43% | 36.35% | –
COc1cc(/C(=C\c2ccc(O)c([N+](=O)[O-])c2)C(=O)N[C@@H]2c3cc4c(cc3[C@@H](c3cc(OC)c(OC)c(OC)c3)[C@H]3C(=O)OC[C@@H]32)OCO4)cc(OC)c1OC | – | 2000 nM | 190 nM | < 100 nM | 180 nM | 2700 nM | 2200 nM | 190 nM | – | – | – | – | – | – | –
COc1ccc(/C=C(/C(=O)N[C@@H]2c3cc4c(cc3[C@@H](c3cc(OC)c(OC)c(OC)c3)[C@H]3C(=O)OC[C@@H]32)OCO4)c2cc(OC)c(OC)c(OC)c2)cc1O | 2900 nM | – | – | – | – | – | – | 2900 nM | – | – | – | – | – | – | –
COc1cc([C@@H]2c3cc4c(cc3[C@@H](O[C@@H]3O[C@@H]5CO[C@@H](C)O[C@H]5[C@H](O)[C@H]3O)[C@H]3COC(=O)[C@H]23)OCO4)cc(OC)c1O [ETOPOSIDE] | 3080 nM | 130 nM | 500 nM | 600 nM | 200 nM | 2100 nM | 1300 nM | 800 nM | Active | 7.54% | 17.29% | 70% | 12.31% | 62.86% | 10%
COc1ccccc1/C=C(/C(=O)N[C@@H]1c2cc3c(cc2[C@@H](c2cc(OC)c(OC)c(OC)c2)[C@H]2C(=O)OC[C@@H]21)OCO3)c1ccc([N+](=O)[O-])cc1 | – | – | – | – | – | – | – | – | Active | – | – | – | – | – | –
COc1cc(/C=C(/C(=O)N[C@@H]2c3cc4c(cc3[C@@H](c3cc(OC)c(OC)c(OC)c3)[C@H]3C(=O)OC[C@@H]32)OCO4)c2cc(OC)c(OC)c(OC)c2)ccc1F | – | – | 2400 nM | – | 2200 nM | – | – | 2500 nM | – | – | – | – | – | – | –
COc1ccccc1/C=C(/C(=O)N[C@@H]1c2cc3c(cc2[C@@H](c2cc(OC)c(OC)c(OC)c2)[C@H]2C(=O)OC[C@@H]21)OCO3)c1ccccc1[N+](=O)[O-] | – | – | – | – | – | – | – | – | Active | – | – | – | – | – | –
COc1ccc(/C=C\c2cc(OC)c(OC)c(OC)c2)cc1O [COMBRETASTATIN A4] | – | – | – | – | – | – | – | – | – | 5.07% | 2.49% | 50% | 8.03% | 84.41% | –
COc1ccc(/C=C(/C(=O)N[C@@H]2c3cc4c(cc3[C@@H](c3cc(OC)c(OC)c(OC)c3)[C@H]3C(=O)OC[C@@H]32)OCO4)c2cc(OC)c(OC)c(OC)c2)cc1F | – | 2400 nM | – | – | – | 2700 nM | – | – | – | – | – | – | – | – | –
COc1cc(/C(=C\c2cccc([N+](=O)[O-])c2)C(=O)N[C@@H]2c3cc4c(cc3[C@@H](c3cc(OC)c(OC)c(OC)c3)[C@H]3C(=O)OC[C@@H]32)OCO4)cc(OC)c1OC | 2400 nM | – | 2100 nM | < 100 nM | – | 2700 nM | 2500 nM | 170 nM | – | – | – | – | – | – | –
COc1cc(/C(=C\c2ccc(O)cc2)C(=O)N[C@@H]2c3cc4c(cc3[C@@H](c3cc(OC)c(OC)c(OC)c3)[C@H]3C(=O)OC[C@@H]32)OCO4)cc(OC)c1OC | 2300 nM | – | 2700 nM | 2700 nM | 2700 nM | – | – | 2600 nM | – | – | – | – | – | – | –
COc1cc(/C(=C\c2ccc([N+](=O)[O-])cc2)C(=O)N[C@@H]2c3cc4c(cc3[C@@H](c3cc(OC)c(OC)c(OC)c3)[C@H]3C(=O)OC[C@@H]32)OCO4)cc(OC)c1OC | – | 2100 nM | 2100 nM | 2400 nM | 2200 nM | – | 2600 nM | 2700 nM | – | – | – | – | – | – | –
